Source: ChEMBL document CHEMBL5154939, “Improved Binding Affinity and Pharmacokinetics Enable Sustained Degradation of BCL6 In Vivo” (J Med Chem, 2022)
In brackets after ≈: the same amount, converted by molar mass. Activity calls are given as the source filed them. No cut-off for these calls is given here.

Columns and labels:
[1] = target: T1, B-cell lymphoma 6 protein (Homo sapiens, UniProt P41182); experiment: Degradation of BCL6 in human OCI-Ly1 cells incubated for 2 hrs by MSD assay; type: cell-based
Summary of the method: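 Lysates were read by MSD sandwich immunoassay (goat capture, rabbit detection anti-BCL6, electrochemiluminescence). Signal was normalised to DMSO (high) and a reference degrader control at 2 μM (low). DC50 came from a four-parameter logistic fit, with Dmax reported.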

HT [2] = experiment: Antitumor activity against human HT cells xenografted in SCID mouse assessed as reduction in tumor growth at 50 mg/kg, po bid measured upto 22 days; type: functional, organism-based; details: time <= 22.0 day
Summary of the method: (§1)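 HT cells grown in RPMI-1640 with 10% FBS, kept at 0.5-2 × 10^6 cells/mL. For implantation, 10^7 cells per 200 µL in serum-free RPMI plus an equal volume of Matrigel were injected subcutaneously at a single site in female SCID mice. At day 20, tumours of 0.4-0.6 cm³ were chosen, n=10 per group. Oral dosing at 50 mg/kg or vehicle was given every 12 h for 22 days (DMSO/Kolliphor HS15/PEG400/aqueous HPMC, 0.2 mL per 20 g).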

[3] = Clearance in BALB/c mouse at 1 mg/kg, iv or 5 mg/kg, po measured after 6 hrs post-dose by ESI-LCMS/MS based UPLC analysis relative to hepatic blood flow; type: ADME, organism-based; details: in vivo
[4] = Toxicity in SCID mouse xenografted with human OCI-Ly1 cells assessed as noticeable adverse effects at 50 mg/kg, po measured for 12 to 24 hrs; type: organism-based; details: in vivo, time 12-24 hrs
Summary of the method: (§2)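 Female SCID mice with subcutaneous OCI-Ly1 xenografts (1.5×10^7 cells in serum-free IMDM/Matrigel; tumours 0.4-0.6 cm³ at day 20) received one oral dose of 50 mg/kg or vehicle (DMSO/Kolliphor HS15/PEG400/HPMC). Groups of n=3 were sampled at 12, 16 and 24 h. Tumour lysates were analysed by Wes capillary electrophoresis, with BCL6 normalised to GAPDH.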

[5] = target: T1, B-cell lymphoma 6 protein
[6] = Toxicity in BALB/c mouse at 1 mg/kg, iv or 5 mg/kg, po measured upto 24 hrs post-dose; type: organism-based; details: in vivo
[7] = Cmax in BALB/c mouse at 1 mg/kg, iv or 5 mg/kg, po measured after 6 hrs post-dose by ESI-LCMS/MS based UPLC analysis; type: ADME, organism-based; design: time 6 hrs, dose 5 mg/kg, route po; details: in vivo
[8] = Toxicity in SCID mouse xenografted with human HT cells assessed as body weight loss at 50 mg/kg, po bid measured upto 22 days; type: organism-based; details: in vivo, 528 h, time < 22 day; summary of the method: as §1
HT [9] = experiment: Downregulation of BCL6 levels in human HT cells xenografted in SCID mouse at 50 mg/kg, po bid measured for 4 to 12 hrs post-dose by capillary electrophoresis method; type: functional, organism-based; details: time lower 4.0 hrs, time upper […]
Summary of the method: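 Female SCID mice bearing subcutaneous HT xenografts (10^7 cells with Matrigel) were dosed orally at 50 mg/kg BID, every 12 h, for 22 days; vehicle was DMSO/Kolliphor HS15/PEG400/1.25% HPMC. Tumours were taken 4 and 12 h after the final dose, snap-frozen and bead-homogenised in Tris/Triton lysis buffer. Lysates at 0.0875 mg/ml were run on Wes capillary electrophoresis, with BCL6 normalised to GAPDH.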

OCI-Ly1 = experiment: Downregulation of BCL6 levels in human OCI-Ly1 cells xenografted in SCID mouse at 50 mg/kg, po measured for 12 to 24 hrs by capillary electrophoresis method; type: functional, organism-based; details: time lower […], time upper 24.0 hrs; summary of the method: as §2
[10] = Kinetic aqueous solubility of the compound in 1% DMSO/PBS at pH 7.4 incubated for 2 hrs by UV-vis detection based HPLC analysis; type: physicochemical; details: PBS with 1% DMSO, read-out: Kinetic_solubility
Summary of the method: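 A 10 mM DMSO stock was diluted into PBS pH 7.4 to 100 µM final with 1% DMSO, shaken 2 h at 20 °C and centrifuged. The supernatant was mixed with DMSO and measured by HPLC-UV on a 5 min water:methanol gradient with 0.1% formic acid at 30 °C, against an external standard from the same stock.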

[11] = Passive membrane permeability of compound in phosphate buffered saline at pH 7.4 at 10 uM incubated for 16 hrs by PAMPA assay based TQ-S LC-MS/MS analysis; type: ADME; details: read-out: permeability
Summary of the method: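 PAMPA with a 2% phosphatidylcholine-in-dodecane membrane. Compound at 10 µM in PBS pH 7.4 containing 1% BSA was incubated 16 h at 30 °C. Supernatants were diluted and quantified by LC-MS/MS.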

SMILES | EC50 [1] [nM] | other results
C[C@@H]1CCCN(c2ncc(Cl)c(Nc3ccc4c(c3)c3c(c(=O)n4C)OCC(F)(F)[C@H](C4CC4)N3)n2)C1 | 32.6 | 
C[C@H]1C[C@@H](N(C)C)CN(c2ncc(Cl)c(Nc3ccc4c(c3)c3c(c(=O)n4C)OCC(F)(F)[C@H](C4CC4)N3)n2)C1 | 9.8 | 
C[C@H]1C[C@H](O)CN(c2ncc(Cl)c(Nc3ccc4c(c3)c3c(c(=O)n4C)OCC(F)(F)[C@H](C4CC4)N3)n2)C1 | > 2000 | 
C[C@H]1C[C@@H](O)CN(c2ncc(Cl)c(Nc3ccc4c(c3)n(CCC(C)(C)O)c(=O)n4C)n2)C1 (relative stereo) | 35 | 
C[C@H]1CCCN(c2ncc(Cl)c(Nc3ccc4c(c3)c3c(c(=O)n4C)OCC(F)(F)[C@H](C4CC4)N3)n2)C1 | 6.3 | 
CC(=O)N[C@@H]1C[C@H](C)CN(c2ncc(Cl)c(Nc3ccc4c(c3)c3c(c(=O)n4C)OCC(F)(F)[C@H](C4CC4)N3)n2)C1 | 2.2 | 
C[C@H]1C[C@@H](O)CN(c2ncc(Cl)c(Nc3ccc4c(c3)c3c(c(=O)n4C)OCC(F)(F)[C@H](C4CC4)N3)n2)C1 | 0.7 | Activity (HT [2]): Active; CLH [3]: 6%; Activity [4]: Non-Toxic; EC50 [5]: 1 nM; Activity [6]: Non-Toxic; Cmax [7]: 3950 nM; Activity [8]: Non-Toxic; Activity (HT [9]): Active; Activity (OCI-Ly1): Active
Cn1c(=O)c2c(c3cc(Nc4nc(N5CCC(F)(F)[C@H](CO)C5)ncc4Cl)ccc31)N[C@@H](C1CC1)C(F)(F)CO2 | > 2000 | 
Cn1c(=O)c2c(c3cc(Nc4nc(N5CCC(F)(F)[C@@H](CO)C5)ncc4Cl)ccc31)N[C@@H](C1CC1)C(F)(F)CO2 | 2.7 | solubility kinetic at 2 h [10]: 13 µM (≈ 7.58 µg/mL); Papp at 16 h, 10 µM [11]: 21 ×10⁻⁶ cm/s
Cn1c(=O)n(CCC(C)(C)O)c2cc(Nc3nc(N4CCC(F)(F)C(O)C4)ncc3Cl)ccc21 (racemic) | 276 | 
Cn1c(=O)c2c(c3cc(Nc4nc(N5CCC[C@@H](O)C5)ncc4Cl)ccc31)N[C@@H](C1CC1)C(F)(F)CO2 | > 2000 | 
C[C@@H]1C[C@@H](O)CN(c2ncc(Cl)c(Nc3ccc4c(c3)c3c(c(=O)n4C)OCC(F)(F)[C@H](C4CC4)N3)n2)C1 | > 2000 | 
Cn1c(=O)c2c(c3cc(Nc4nc(N5CCC(F)(F)[C@@H](O)C5)ncc4Cl)ccc31)N[C@@H](C1CC1)C(F)(F)CO2 | 7.1 | 
C[C@@H]1CN(c2ncc(Cl)c(Nc3ccc4c(c3)n(CCC(C)(C)O)c(=O)n4C)n2)C[C@H](C)C1(F)F |  | CLH [3]: 22%; Cmax [7]: 1580 nM; Papp at 16 h, 10 µM [11]: 33 ×10⁻⁶ cm/s
C[C@@H]1C[C@H](N(C)C)CN(c2ncc(Cl)c(Nc3ccc4c(c3)c3c(c(=O)n4C)OCC(F)(F)[C@H](C4CC4)N3)n2)C1 | > 2000 | 
CC(=O)N[C@H]1C[C@@H](C)CN(c2ncc(Cl)c(Nc3ccc4c(c3)c3c(c(=O)n4C)OCC(F)(F)[C@H](C4CC4)N3)n2)C1 | > 2000 | 
Cn1c(=O)c2c(c3cc(Nc4nc(N5CCC[C@H](O)C5)ncc4Cl)ccc31)N[C@@H](C1CC1)C(F)(F)CO2 | > 2000 | 
C[C@@H]1C[C@H](O)CN(c2ncc(Cl)c(Nc3ccc4c(c3)c3c(c(=O)n4C)OCC(F)(F)[C@H](C4CC4)N3)n2)C1 | > 2000 | EC50 [5]: > 2000 nM; Papp at 16 h, 10 µM [11]: 16 ×10⁻⁶ cm/s
Cn1c(=O)c2c(c3cc(Nc4nc(N5CCC(F)(F)[C@H](O)C5)ncc4Cl)ccc31)N[C@@H](C1CC1)C(F)(F)CO2 | > 2000 | 
